Activity calls are given as the source filed them.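 How the source made its calls, unless noted: active means compounds giving at least 50% inhibition in the cell-based MKP-3 phosphatase rescue imaging test; inactive means the rest.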

Test [1] in a line: inhibitors of TNFa-induced NFkB p65 translocation, primary screen, imaging, HUVEC, MLSMR starter and 10KST1 sets (AID 438;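 active means inhibition above 20% together with a positive visual image hit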;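 further: compound added about 3h40 before a 20 min TNFalpha stimulation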;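 on inhibition: signal is the nuclear over cytoplasmic p65 intensity ratio per well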). Particulars: HUVEC TNFa-induced p65 nuclear translocation; cell count: measured here: nuclei count (cytotoxicity indicator), at 2.08 µM; inhibition: at 2 µM, stronger effect = higher value, 0% TNFa-plus-vehicle, 100% no-TNFa wells.
Test [2] can be described thus: endothelial E-selectin expression blockers – imaging, HUVEC, immunofluorescence, MLSMR starter and 10KST1 sets, primary screen (AID 487;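 active means visually confirmed hit in the image check and inhibition above 20%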;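 on inhibition: signal is fraction of cell area covered by stained E-selectin grains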;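 on nuclei count: 100% = median nuclei count of all wells on the same plate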). Particulars: HUVEC TNFalpha-induced E-selectin immunofluorescence imaging, at 2 µM; inhibition: stronger effect = higher value; nuclei count: measured here: cell number, toxicity.
Test [3] can be described thus: Primary imaging screen for DUSP6 inhibitors that restore phospho-Erk in transfected HeLa cells, chemical complementation (AID 609).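 On inhibition: phospho-Erk level distribution per well compared with pooled transfected vehicle control wells.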 To be noted: HeLa MKP-3 transfected, phospho-Erk imaging KS statistic, at 10 µM, cells stimulated with TPA for 15 min.
The target of test [4] is Dual specificity protein phosphatase 6 (Homo sapiens) (UniProt Q16828). The description is as above. To be noted: HeLa MKP-3 transfected, phospho-Erk imaging KS statistic; at 10 µM; stronger effect = higher value; cells stimulated with TPA for 15 min.
The target of test [5] is Voltage-gated potassium channel subunit beta-2 (Rattus norvegicus) (UniProt P62483). The test is described as follows: inhibitors of rat Kvbeta2 reductase activity – biochemical, NADPH fluorescence, primary screen (AID 622;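 active means fluorescence slope higher than the sample average by over 3 SD, cut at about -0.22 in these data, passing the limit was not always enough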;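 further: slope of raw intensity against log time taken from 70 to 1610 s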). Particulars: recombinant KvBeta, 4-cyanobenzaldehyde reduction, at 10 µM, stronger effect = higher value.
For test [6] the target is unchanged. The test can be described thus: enhancers of rat Kvbeta2 NADPH turnover – biochemical, NADPH fluorescence, primary screen (AID 623;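 active means NADPH fluorescence slope more negative than the mean of all samples by about 3 SD, 99.7% confidence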;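 further: fluorescence intensity change per second fitted from 20 to 320 s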). Particulars: Recombinant KvBeta, NADPH fluorescence decrease slope, 10 min; at 10 µM; stronger effect = lower value.
The target of test [7] is Alpha-2C adrenergic receptor (Homo sapiens) (UniProt P18825). The test can be described thus: compounds altering alpha2C-coupled GIRK flux – cell-based, HEK293 alpha2C/GIRK1/2, thallium flux, primary screen (AID 624;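 active means fluorescence slope after compound addition differing from the mean of all screened samples at 99.7% confidence, in either direction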;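 further: slope of fluorescence ratio to pre-addition baseline per second over 15 to 24 s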). To be noted: thallium flux BTC fluorescence, at 10 µM, actives lie on both sides.
Test [8] in a line: inhibitors of larval lipid processing in zebrafish, primary screen, whole organism, PED6 fluorescence, gall bladder and intestine (AID 686;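 active means a full or partial loss of lipid-probe fluorescence in the fish gall bladder, intestine or both, judged by eye; inactive means no fluorescence loss, or compound toxic to the fish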;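 further: larvae 5 to 7 days old with five fish per well; signal comes from phospholipase A2 cleavage of quenched PED6 carried via bile; overnight exposure to compound and PED6 before scoring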). To be noted: Zebrafish larvae PED6 lipid processing, fluorescence scoring; screened at 20 µM (by protocol). The gist of the method:
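Doses: 20 µM single dose. Test system: live zebrafish larvae aged 5-7 days, whole organism. Quantity: five larvae per well. Measured by: By-eye fluorescence microscopy. Reagent: ingested quenched lipid PED6 at 100 nM. Read-out: visual per-well fluorescence inhibition score. Times: overnight exposure of larvae to compound plus PED6.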

Test [9] can be described thus: loss of swimming-algae plug formation – whole organism, Chlamydomonas reinhardtii, WT vs cilia-less mutant, absorbance, 96-well, primary screen (AID 463189;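 active means inhibition at or above 50% relative to wild type and mutant plate controls; inactive means inhibition below 50%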;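 further: 0% = wild type cc124 cells in DMSO and 100% = ciliumless bld1 mutant cells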). To be noted: Chlamydomonas reinhardtii gravitaxis, OD600 absorbance, 2 days; at 10 µM; stronger effect = higher value.
Where [10] appears, read: measured here: cell density z-score.
[11] abbreviates: measured here: nuclear c-Myc green intensity z-score.
Where [12] appears, read: measured here: nuclear pErk red intensity z-score, stronger effect = higher value.

Dual specificity protein phosphatase 6 (Homo sapiens), sequence (Q16828 whole entry, looked up): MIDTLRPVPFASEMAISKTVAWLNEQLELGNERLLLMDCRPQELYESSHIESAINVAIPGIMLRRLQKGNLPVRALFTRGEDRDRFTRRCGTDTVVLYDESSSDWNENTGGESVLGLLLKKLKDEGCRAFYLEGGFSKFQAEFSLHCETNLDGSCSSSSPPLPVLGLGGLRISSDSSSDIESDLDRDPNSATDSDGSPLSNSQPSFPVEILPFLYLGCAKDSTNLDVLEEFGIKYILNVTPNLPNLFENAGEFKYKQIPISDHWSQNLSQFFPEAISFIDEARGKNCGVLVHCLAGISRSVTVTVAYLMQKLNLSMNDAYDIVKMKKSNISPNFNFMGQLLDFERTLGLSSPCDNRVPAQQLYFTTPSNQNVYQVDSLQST
Alpha-2C adrenergic receptor (Homo sapiens), sequence (P18825 whole entry, looked up): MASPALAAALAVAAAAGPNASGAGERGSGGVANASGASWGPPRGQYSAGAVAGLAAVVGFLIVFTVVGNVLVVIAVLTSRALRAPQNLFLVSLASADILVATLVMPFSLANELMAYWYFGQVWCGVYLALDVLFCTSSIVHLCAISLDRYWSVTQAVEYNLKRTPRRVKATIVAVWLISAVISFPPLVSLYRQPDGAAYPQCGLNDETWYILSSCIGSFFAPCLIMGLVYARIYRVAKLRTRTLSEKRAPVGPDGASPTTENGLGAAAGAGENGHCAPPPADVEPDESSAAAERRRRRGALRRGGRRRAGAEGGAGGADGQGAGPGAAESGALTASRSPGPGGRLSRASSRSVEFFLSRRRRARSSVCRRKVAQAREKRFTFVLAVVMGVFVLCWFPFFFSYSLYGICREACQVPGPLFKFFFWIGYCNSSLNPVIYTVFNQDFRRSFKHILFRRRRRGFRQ
Voltage-gated potassium channel subunit beta-2 (Rattus norvegicus), sequence (P62483 whole entry, looked up): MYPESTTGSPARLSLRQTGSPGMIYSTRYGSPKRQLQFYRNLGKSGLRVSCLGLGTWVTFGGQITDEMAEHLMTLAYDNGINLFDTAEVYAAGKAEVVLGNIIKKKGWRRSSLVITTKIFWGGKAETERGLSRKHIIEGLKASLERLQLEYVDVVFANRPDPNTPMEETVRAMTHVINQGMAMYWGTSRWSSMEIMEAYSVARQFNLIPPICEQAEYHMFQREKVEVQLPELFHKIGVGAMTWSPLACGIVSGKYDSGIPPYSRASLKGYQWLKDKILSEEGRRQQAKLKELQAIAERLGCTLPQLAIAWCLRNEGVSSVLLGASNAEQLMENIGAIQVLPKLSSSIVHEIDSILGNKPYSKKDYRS

On to `Cc1nnc2n(-c3ccccc3)c(=O)c3c4c(sc3n12)COC(C(C)C)C4` (stereo unspecified), for which the cell count in test [1] stood at 542. For the same compound, the inhibition in [1] was -6.5% (inactive); in test [2], -106% (inactive); in test [4] it was -0.608% (inactive); in test [9], -3.02% (inactive). Besides, the nuclei count in test [2] is 177%. Moreover, the z-score in test [3] (setting [10]) was -0.97; in test [3] (setting [11]), 1.36; in [3] (setting [12]), -0.55. In addition, the fluorescence slope in [5] is -0.357 (inactive). Moreover, in [6], the NADPH fluorescence slope is -2.6e-05 (inactive). Also, in test [7], the slope was 0.00506 (inactive). In addition, the call in [8] was inactive.
As to `CC1CN(C2CCN(S(=O)(=O)c3ccccc3)CC2)CC(C)O1` (stereo unspecified), the cell count in test [1] worked out at 451. Further, the inhibition in test [1] is -10.8% (inactive); in test [2], -248% (inactive); in test [4], 4.37% (inactive); in test [9], 6.96% (inactive). In [2], this compound returned a nuclei count of 159%. The z-score was 1.27 in [3] (setting [10]), -1.71 in [3] (setting [11]) and -0.713 in [3] (setting [12]). In [5], the fluorescence slope is -0.322 (inactive). Moreover, the NADPH fluorescence slope in [6] was -2.3e-05 (inactive). Moreover, the slope in test [7] was 0.00481 (inactive). Also, the call in test [8] was inactive.
Regarding `Cc1ccc(C)c(OCc2nnc(NC(=O)c3ccco3)s2)c1`, the cell count in test [1] is 656. Further, the inhibition is -2.1% (inactive) in [1], 37.1% (inactive) in test [2], -4.27% (inactive) in test [4] and -2.58% (inactive) in test [9]. In [2], this compound showed a nuclei count of 191%. Further, the values for the z-score in test [3] (setting [10]), in [3] (setting [11]) and in [3] (setting [12]) were -0.0885, 2.13 and -0.0889, respectively. Besides, the fluorescence slope in test [5] is -0.389 (inactive). Further, the NADPH fluorescence slope in test [6] is -5.4e-05 (inactive). Moreover, in test [7], the slope is 0.0056 (inactive). Further, in test [8], the compound was called inactive.
As for `CN1CCc2nc(SCC(=O)Nc3ccc(Cl)cc3)c(C#N)cc2C1`, the cell count in test [1] was 378. The inhibition in [1] is -14.3% (inactive); in test [2], -155% (inactive); in test [4] it was 12.3% (inactive); in test [9], 0.323% (inactive). The same compound registered a nuclei count in test [2] of 162%. In addition, the z-score was 1.95 in [3] (setting [10]), -0.641 in test [3] (setting [11]) and -1.16 in test [3] (setting [12]). Moreover, the fluorescence slope in [5] was -0.422 (inactive). Further, the NADPH fluorescence slope in [6] was -0.000135 (inactive). Further, the slope in test [7] is 0.0059 (inactive). For the same compound, the compound was called inactive in test [8].
For `Cc1cccc(OCc2nc(C)cc(=O)[nH]2)c1`, the cell count in test [1] turned out to be 594. In addition, the inhibition in test [1] was -7.7% (inactive); in test [2], -84.7% (inactive); in test [4], 14% (inactive); in test [9], -4.66% (inactive). Moreover, the nuclei count in test [2] stood at 173%. The results for the z-score in [3] (setting [10]), in [3] (setting [11]) and in test [3] (setting [12]) were 2.18, 0.349 and -1.33, respectively. Also, the fluorescence slope in test [5] is -0.409 (inactive). In addition, the NADPH fluorescence slope in test [6] is -2.4e-05 (inactive). Besides, the slope in [7] was 0.00552 (inactive). Also, the call in test [8] was inactive.
In the case of `COc1cc(NC2=CC(=O)CC(C)(C)C2)cc(OC)c1OC`, the cell count in [1] was 584. Also, the inhibition in test [1] is -15% (inactive); in test [2], -72.4% (inactive); in [4] it was -1.98% (inactive); in test [9], -4.05% (inactive). This compound also returned a nuclei count in test [2] of 141%. Besides, the z-score in test [3] (setting [10]) is -0.351; in test [3] (setting [11]) it was -0.143; in test [3] (setting [12]), 0.715. The fluorescence slope in test [5] is -0.488 (inactive). In addition, the NADPH fluorescence slope in [6] was -3.8e-05 (inactive). Further, the slope in [7] is 0.00597 (inactive). Further, the result in test [8] was inactive.
For the compound `Oc1c(C=Nc2cccnc2)sc2ccccc12`, the cell count in test [1] was determined as 623. Besides, the inhibition in test [1] is -14.4% (inactive); in test [2], -17% (inactive); in test [4], -20.4% (inactive); in [9], -14.9% (inactive). The compound also yielded a nuclei count in test [2] of 170%. Further, the z-score in test [3] (setting [10]) came to 0.476; in [3] (setting [11]), 0.705; in test [3] (setting [12]), 1.13. In addition, the fluorescence slope in test [5] was -0.405 (inactive). In test [6], the NADPH fluorescence slope was -6e-05 (inactive). Besides, in test [7], the slope was 0.0055 (inactive). In addition, the call in test [8] was inactive.

These data come from PubChem BioAssay.
